Reference: ChEMBL document CHEMBL1759862, “Tricyclic compounds containing nonenolizable cyano enones. A novel class of highly potent anti-inflammatory and cytoprotective agents” (J Med Chem, 2011)
Several values for one entry are separate records, joined by “and”; a condition that tells them apart may be missing. Equal values may be shown once. Activity calls are given as the source filed them. The calls are words filed in the database; no cut-off is given here.

What was measured:
RAW264.7 [1] = experiment: Antiinflammatory activity in mouse RAW264.7 cells assessed as inhibition of IFN-gamma induced NO production after 24 hrs by Griess reaction; assay type: functional, cell-based
Method in brief: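 RAW 264.7 cells exposed to serial concentrations of compound together with IFN-γ (10 ng/mL) for 24 h; NO in supernatants quantified by Griess reaction. IC50 tested over 0.1 pM to 10 μM in 10-fold steps; values averaged from two separate experiments.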

Liver [2] = experiment: Antitumor activity against aflatoxin B1-induced tumorigenesis in F344 rat liver assessed as reduction in tumor burden at 10 umol/kg administered via gavage relative to control; assay type: functional; set-up: scale not given: the % may be the effect or the level left
Method in brief: (§1)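 Short-term rat model of liver tumorigenesis induced with aflatoxin B1. Test agent was given at 0.3 to 60 μmol/kg. Preneoplastic foci were scored in liver, and tumor burden was expressed against the AFB1-treated positive control group.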

Rattus norvegicus [3] = experiment: Toxicity in F344 rat assessed as effect on body weight at 0.3 to 60 umol administered via gavage; assay type: organism-based; details: in vivo, po
Method in brief: (§2)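 Tolerability was checked in rats in the aflatoxin B1 short-term hepatic tumorigenesis study, dosed at 0.3 to 60 μmol/kg. Growth rate and final body weight were compared with controls not given AFB1.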

Liver [4] = experiment: Induction of HO-1 expression in CD-1 mouse liver at 1 umol administered via gavage measured after 6 hrs by Western blotting; assay type: functional, tissue-based
Rattus norvegicus [5] = experiment: Toxicity in F344 rat assessed as growth rate at 0.3 to 60 umol administered via gavage; assay type: organism-based; details: in vivo, po; method in brief: as §2
Stomach = experiment: Induction of HO-1 expression in CD-1 mouse stomach at 1 umol administered via gavage measured after 6 hrs by Western blotting; assay type: functional, tissue-based
Method in brief: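 Male CD-1 mice, three per group, received 1 μmol of compound in DMSO by gavage. Stomachs were harvested 6 h later, and HO-1 was detected by Western blot of tissue.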

[6] = target: NAD(P)H dehydrogenase [quinone] 1 (Mus musculus) (UniProt Q64669); experiment: Induction of NQO1 activity in mouse Hepa-1c1c7 cells after 48 hrs; assay type: cell-based
RAW264.7 [7] = experiment: Induction of HO-1 expression in mouse RAW264.7 cells at 10 nM after 6 hrs by Western blotting; assay type: functional, cell-based
Method in brief: (§3)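 RAW 264.7 macrophages were exposed to compound at 10–100 nM for 6 h. HO-1 protein was detected by Western blot of total cell lysates.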

RAW264.7 [8] = experiment: Induction of HO-1 expression in mouse RAW264.7 cells at 100 nM after 6 hrs by Western blotting; assay type: functional, cell-based; method in brief: as §3
[9] = Antiinflammatory activity in CD-1 mouse Macrophage assessed as inhibition of IFN-gamma induced NO production after 48 hrs by Griess reaction; assay type: functional, cell-based
Macrophage [10] = experiment: Ratio of CDDO IC50 to compound IC50 for inhibition of IFN-gamma induced NO production in mouse macrophages; assay type: functional
RAW264.7 [11] = experiment: Ratio of CDDO IC50 to compound IC50 for inhibition of IFN-gamma induced NO production in mouse RAW264.7 cells; assay type: functional
Method in brief: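 RAW 264.7 cells were co-treated with compound (0.1 pM to 10 μM, 10-fold dilutions) and IFN-γ 10 ng/mL for 24 h. Nitric oxide in supernatants was measured by the Griess reaction. IC50 is the mean of two separate experiments, and the ratio is taken against CDDO's IC50.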

Liver [12] = experiment: Antitumor activity against aflatoxin B1-induced tumorigenesis in F344 rat liver assessed as reduction in tumor burden at 0.3 umol/kg administered via gavage relative to control; assay type: functional; set-up: scale not given: the % may be the effect or the level left; method in brief: as §1
Liver [13] = experiment: Antitumor activity against aflatoxin B1-induced tumorigenesis in F344 rat liver assessed as reduction in tumor burden at 30 umol/kg administered via gavage; assay type: functional, tissue-based; method in brief: as §1
Liver [14] = experiment: Antitumor activity against aflatoxin B1-induced tumorigenesis in F344 rat liver assessed as reduction in tumor burden at 60 umol/kg administered via gavage; assay type: functional, tissue-based; method in brief: as §1
RAW264.7 [15] = experiment: Induction of HO-1 expression in mouse RAW264.7 cells at 30 nM after 6 hrs by Western blotting; assay type: functional, cell-based
Method in brief: (§4)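 RAW cells treated with compound for 6 h (30–300 nM range); HO-1 detected in total cell lysates by Western blot.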

Liver [16] = experiment: Antitumor activity against aflatoxin B1-induced tumorigenesis in F344 rat liver assessed as inhibition of preneoplastic foci formation administered via gavage; assay type: functional, tissue-based; method in brief: as §1
RAW264.7 [17] = experiment: Inhibition of IFN-gamma induced iNOS expression in mouse RAW264.7 cells at 30 nM after 24 hrs by Western blotting; assay type: functional, cell-based
RAW264.7 [18] = experiment: Induction of HO-1 expression in mouse RAW264.7 cells at 300 nM after 6 hrs by Western blotting; assay type: functional, cell-based; method in brief: as §4
Macrophage [19] = experiment: Antiinflammatory activity in CD-1 mouse Macrophage assessed as inhibition of IFN-gamma induced NO production after 48 hrs by Griess reaction in presence of glucocorticoid antagonist mifepristone; assay type: functional, cell-based
RAW264.7 [20] = experiment: Inhibition of IFN-gamma induced iNOS expression in mouse RAW264.7 cells at 300 nM after 24 hrs by Western blotting; assay type: functional, cell-based
[21] = Cytotoxicity against CD-1 mouse macrophages at 10 uM; assay type: cell-based; details: macrophage

Chain of NAD(P)H dehydrogenase [quinone] 1 (Mus musculus) (Q64669 whole entry): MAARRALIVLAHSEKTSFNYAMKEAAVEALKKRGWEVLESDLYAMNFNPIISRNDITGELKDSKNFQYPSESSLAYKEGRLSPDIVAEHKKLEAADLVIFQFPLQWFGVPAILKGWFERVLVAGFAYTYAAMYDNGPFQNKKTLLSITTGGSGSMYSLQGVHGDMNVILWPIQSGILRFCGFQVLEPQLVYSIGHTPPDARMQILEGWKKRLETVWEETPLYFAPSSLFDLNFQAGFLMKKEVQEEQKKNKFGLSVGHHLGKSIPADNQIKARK

CC1(C)CC[C@]2(C(=O)n3ccnc3)CC[C@]3(C)[C@H](C(=O)C=C4[C@@]5(C)C=C(C#N)C(=O)C(C)(C)[C@@H]5CC[C@]43C)[C@@H]2C1
IC50 (RAW264.7 [1]; Mus musculus, RAW264.7, 24 h): 1 nM | Activity (Liver [2]): 99% | Activity (Rattus norvegicus [3]): Non-toxic | Activity (Liver [4]): Active | Activity (Rattus norvegicus [5]): Non-toxic | Activity (Stomach): Active | CD [6]: 3.3 nM

C#C[C@@]12C=C(C#N)C(=O)C=C1[C@]1(C)C=C(C#N)C(=O)C(C)(C)[C@H]1CC2
IC50 (RAW264.7 [1]; Mus musculus, RAW264.7, 24 h): 1 nM | Activity (RAW264.7 [7]): Active | Activity (RAW264.7 [8]): Active | CD [6]: 0.9 nM

CC1(C)C(=O)C(C#N)=C[C@@]2(C)C3=CC(=O)C(C#N)=C[C@@]3(C#C[Si](C)(C)C)CC[C@H]12
IC50 (RAW264.7 [1]; Mus musculus, RAW264.7, 24 h): 2 nM | Activity (RAW264.7 [7]): Active | Activity (RAW264.7 [8]): Active | CD [6]: 2.3 nM

C#C[C@]12C=C(C#N)C(=O)C=C1[C@@]1(C)C=C(C#N)C(=O)C(C)(C)[C@@H]1CC2 (racemic) [listing 1 of 2 here]
IC50 (RAW264.7 [1]; raw264.7): 1 nM | Activity (Liver [2]): 99% | IC50 ([9]; Mus musculus, CD-1, Macrophage, 48 h): 0.056 nM | Ratio (Macrophage [10]): 80 | Ratio (RAW264.7 [11]): 20 | Activity (Rattus norvegicus [3]): Non-toxic | Activity (Liver [12]): 90% | Activity (Rattus norvegicus [5]): Non-toxic

C#C[C@]12C=C(C#N)C(=O)C=C1[C@@]1(C)C=C(C#N)C(=O)C(C)(C)[C@@H]1CC2 (racemic) [listing 2 of 2 here]
Activity (RAW264.7 [7]): Active | Activity (RAW264.7 [8]): Active | Activity (Liver [13]): Active | Activity (Stomach): Active | Activity (Liver [14]): Active | CD [6]: 0.9 nM | Activity (RAW264.7 [15]): Active | inhibition (Liver [16]): Dose-dependent effect | inhibition (RAW264.7 [17]): Active | Activity (RAW264.7 [18]): Active

CC1(C)C(=O)C(C#N)=C[C@]2(C)C3=CC(=O)C(C#N)=C[C@]3(C#C[Si](C)(C)C)CC[C@@H]12 (racemic)
Activity (RAW264.7 [7]): Active | Activity (RAW264.7 [8]): Active | CD [6]: 3.5 nM | Activity (RAW264.7 [15]): Active | inhibition (RAW264.7 [17]): Active | Activity (RAW264.7 [18]): Active

CC1(C)C(=O)C(C#N)=C[C@]2(C)C3=CC(=O)C(C#N)=C[C@]3(C)CC[C@@H]12 (racemic)
Activity (Liver [4]): Active | inhibition (Macrophage [19]): Active | inhibition (RAW264.7 [20]): Active | CD [6]: 18 nM | Activity (RAW264.7 [18]): Active

CC1(C)CC[C@]2(C(=O)O)CC[C@]3(C)[C@H](C(=O)C=C4[C@@]5(C)C=C(C#N)C(=O)C(C)(C)[C@@H]5CC[C@]43C)[C@@H]2C1 [BARDOXOLONE]
IC50 (RAW264.7 [1]; Mus musculus, RAW264.7, 24 h): 17 nM | IC50 ([9]; macrophage): 4.3 nM and 0.5 nM | Activity [21]: Non-toxic | Activity (Liver [4]): inactive | Activity (Stomach): inactive | CD [6]: 2.3 nM
